Data from ChEMBL document CHEMBL4359831, “Chemoproteomics of an Indole-Based Quinone Epoxide Identifies Druggable Vulnerabilities in Vancomycin-Resistant Staphylococcus aureus” (J Med Chem, 2019).
≈ marks a conversion by molar mass, not a printed value. Calls of active or inactive are those of the source. The rule behind the calls is not given here.

How the values were obtained:
Staphylococcus aureus [1] = assay: Binding affinity to Staphylococcus aureus ATCC 29213 Catabolite control protein A at 10 uM in presence of 9-(Pent-4-yn-1-yl)-1a,10a-dihydro-2H-oxireno[2',3':4,5]-benzo[1,2-a]carbazole-2,10(9H)-dione after 1 hr by biotin-azide fluorescence dependent LC-MS/MS-based ABPP assay
In short: (§1)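 Competitive LC–MS/MS ABPP on S. aureus soluble proteome. Pretreatment 1 h with DMSO, compound (10 μM), comparator (10 μM) or iodoacetamide (10 mM). Chase with alkyne probe (10 μM, 1 h), then Cu-catalysed click with biotin-azide and LC–MS/MS. Targets were proteins at ratio ≤0.1 versus DMSO in the compound and IAM groups and ~1 in the comparator group.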

Staphylococcus aureus [2] = assay: Binding affinity to Staphylococcus aureus ATCC 29213 HxlR family transcriptional regulator at 10 uM in presence of 9-(Pent-4-yn-1-yl)-1a,10a-dihydro-2H-oxireno[2',3':4,5]-benzo[1,2-a]carbazole-2,10(9H)-dione after 1 hr by biotin-azide fluorescence dependent LC-MS/MS-based ABPP assay; in short: as §1
[3] = Chemical reactivity assessed as thiolated-adduct formation at 25 uM using 4-nitrobenzyl thiol after 1 hr by HPLC analysis; format: physicochemical
[4] = L-cysteine reactivity in pH 7.4 phosphate buffer assessed as compound remaining at 100 uM incubated for 1 hr by HPLC analysis
[5] = L-cysteine reactivity in pH 7.4 phosphate buffer assessed as pseudo first order rate constant at 100 uM measured at 10 mins time interval up to 60 mins by HPLC analysis
Staphylococcus aureus [6] = assay: Antibacterial activity against vancomycin-resistant Staphylococcus aureus HIP11714 after 16 to 18 hrs by CLSI M07-A10 protocol based dilution method; format: functional
Staphylococcus aureus [7] = assay: Antibacterial activity against vancomycin-resistant Staphylococcus aureus 1002434 after 16 to 18 hrs by CLSI M07-A10 protocol based dilution method; format: functional
Staphylococcus aureus [8] = assay: Antibacterial activity against vancomycin-resistant Staphylococcus aureus SA-HIP-14300 after 16 to 18 hrs by CLSI M07-A10 protocol based dilution method; format: functional
Staphylococcus aureus [9] = assay: Binding affinity to Staphylococcus aureus ATCC 29213 Hydroxyethylthiazole kinase at 10 uM in presence of 9-(Pent-4-yn-1-yl)-1a,10a-dihydro-2H-oxireno[2',3':4,5]-benzo[1,2-a]carbazole-2,10(9H)-dione after 1 hr by biotin-azide fluorescence dependent LC-MS/MS-based ABPP assay; in short: as §1
Staphylococcus aureus [10] = assay: Binding affinity to Staphylococcus aureus ATCC 29213 MEP-cytidylyltransferase at 10 uM in presence of 9-(Pent-4-yn-1-yl)-1a,10a-dihydro-2H-oxireno[2',3':4,5]-benzo[1,2-a]carbazole-2,10(9H)-dione after 1 hr by biotin-azide fluorescence dependent LC-MS/MS-based ABPP assay; in short: as §1
Staphylococcus aureus [11] = assay: Antibacterial activity against vancomycin-resistant Staphylococcus aureus SA-71080 after 16 to 18 hrs by CLSI M07-A10 protocol based dilution method; format: functional
Staphylococcus aureus [12] = assay: Binding affinity to Staphylococcus aureus ATCC 29213 DAPDC at 10 uM in presence of 9-(Pent-4-yn-1-yl)-1a,10a-dihydro-2H-oxireno[2',3':4,5]-benzo[1,2-a]carbazole-2,10(9H)-dione after 1 hr by biotin-azide fluorescence dependent LC-MS/MS-based ABPP assay; in short: as §1
Erythrocyte = assay: Toxicity in human erythrocytes assessed as induction of hemolysis at 100 ug/ml incubated under shaking condition for 1 hr by spectrophotometric method; format: cell-based
[13] = biological target: T1, Arsenate reductase (Staphylococcus aureus) (UniProt P0A006); assay: Binding affinity to Staphylococcus aureus ATCC 29213 Arsenate reductase at 10 uM in presence of 9-(Pent-4-yn-1-yl)-1a,10a-dihydro-2H-oxireno[2',3':4,5]-benzo[1,2-a]carbazole-2,10(9H)-dione after 1 hr by biotin-azide fluorescence dependent LC-MS/MS-based ABPP assay; in short: as §1
T1 sequence (whole entry): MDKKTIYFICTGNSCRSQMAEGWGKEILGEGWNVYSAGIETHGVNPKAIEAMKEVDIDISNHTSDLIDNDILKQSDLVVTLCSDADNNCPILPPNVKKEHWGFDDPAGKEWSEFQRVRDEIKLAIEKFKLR

[14] = biological target: T2, 2-dehydropantoate 2-reductase (Staphylococcus aureus) (UniProt A0A0J9X283); assay: Binding affinity to Staphylococcus aureus ATCC 29213 2-dehydropantoate 2-reductase at 10 uM in presence of 9-(Pent-4-yn-1-yl)-1a,10a-dihydro-2H-oxireno[2',3':4,5]-benzo[1,2-a]carbazole-2,10(9H)-dione after 1 hr by biotin-azide fluorescence dependent LC-MS/MS-based ABPP assay; in short: as §1
T2 sequence (whole entry): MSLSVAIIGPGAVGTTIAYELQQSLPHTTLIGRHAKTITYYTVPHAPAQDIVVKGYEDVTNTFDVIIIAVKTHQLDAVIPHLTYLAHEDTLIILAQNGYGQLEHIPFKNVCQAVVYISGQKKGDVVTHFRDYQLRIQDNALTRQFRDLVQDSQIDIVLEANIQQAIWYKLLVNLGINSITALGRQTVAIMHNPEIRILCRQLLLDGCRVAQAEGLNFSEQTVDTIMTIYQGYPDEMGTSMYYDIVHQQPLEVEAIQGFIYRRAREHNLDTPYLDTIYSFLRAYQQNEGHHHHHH

Enterococcus faecalis = assay: Antibacterial activity against Enterococcus faecalis B3119 after 16 to 18 hrs by CLSI M07-A10 protocol based dilution method; format: functional
[15] = biological target: T3, Alkaline phosphatase synthesis transcriptional regulatory protein (Staphylococcus aureus) (UniProt W8TVM3); assay: Binding affinity to Staphylococcus aureus ATCC 29213 Transcriptional regulator PhoP at 10 uM in presence of 9-(Pent-4-yn-1-yl)-1a,10a-dihydro-2H-oxireno[2',3':4,5]-benzo[1,2-a]carbazole-2,10(9H)-dione after 1 hr by biotin-azide fluorescence dependent LC-MS/MS-based ABPP assay; in short: as §1
T3 sequence (whole entry): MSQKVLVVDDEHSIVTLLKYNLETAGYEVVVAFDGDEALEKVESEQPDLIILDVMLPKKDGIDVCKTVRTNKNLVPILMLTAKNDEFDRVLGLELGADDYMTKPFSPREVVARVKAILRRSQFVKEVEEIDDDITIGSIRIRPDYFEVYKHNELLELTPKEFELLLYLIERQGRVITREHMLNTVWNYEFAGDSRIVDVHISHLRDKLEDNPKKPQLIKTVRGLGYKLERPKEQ

Staphylococcus aureus [16] = assay: Binding affinity to Staphylococcus aureus ATCC 29213 MarR family transcriptional regulator at 10 uM in presence of 9-(Pent-4-yn-1-yl)-1a,10a-dihydro-2H-oxireno[2',3':4,5]-benzo[1,2-a]carbazole-2,10(9H)-dione after 1 hr by biotin-azide fluorescence dependent LC-MS/MS-based ABPP assay; in short: as §1
Staphylococcus aureus [17] = assay: Antibacterial activity against vancomycin-resistant Staphylococcus aureus AIS100050 after 16 to 18 hrs by CLSI M07-A10 protocol based dilution method; format: functional
Klebsiella pneumoniae = assay: Antibacterial activity against Klebsiella pneumoniae ATCC BAA-1705 after 16 to 18 hrs by CLSI M07-A10 protocol based dilution method; format: functional

In the case of `CC(C)n1c2ccccc2c2ccc3c(c21)C(=O)C1OC1C3=O` (stereo not given), the Activity (Staphylococcus aureus [1]) is reported as “Active”, the Activity (Staphylococcus aureus [2]) is reported as “Active” and the Activity [3] is reported as “Active”. For the same compound, the Activity [4] was 34%, the K [5] was 7.54 ×10⁻² /min and the MIC (Staphylococcus aureus [6]) was 0.5 µg/mL (≈ 1.64 µM). For the same compound, the MIC (Staphylococcus aureus [7]) was 0.5 µg/mL (≈ 1.64 µM), the MIC (Staphylococcus aureus [8]) was 0.5 µg/mL (≈ 1.64 µM) and the Activity (Staphylococcus aureus [9]) was “Active”. The Activity (Staphylococcus aureus [10]) was “Active”, the MIC (Staphylococcus aureus [11]) was 0.5 µg/mL (≈ 1.64 µM) and the Activity (Staphylococcus aureus [12]) was “Active”. For the same compound, the Activity (Erythrocyte) was “Non-Toxic”, the Activity [13] was “Active” and the Activity [14] was “Active”. The MIC (Enterococcus faecalis) was 64 µg/mL (≈ 210 µM), the Activity [15] was “Active” and the Activity (Staphylococcus aureus [16]) was “Active”. The MIC (Staphylococcus aureus [17]) was 0.5 µg/mL (≈ 1.64 µM) and the MIC (Klebsiella pneumoniae) was 64 µg/mL (≈ 210 µM).
